In ChEMBL document CHEMBL1275336, “Identification of a novel pyrrole derivative endowed with antimycobacterial activity and protection index comparable to that of the current antitubercular drugs streptomycin and rifampin” (Bioorg Med Chem, 2010):
≈ marks a conversion by molar mass, not a printed value.

Experiments:
[1] = tested on: Mycobacterium tuberculosis; test: Antimycobacterial activity against Mycobacterium tuberculosis CIP 103471 after 3 to 28 days by twofold dilution method; assay type: functional
Summary of the method: (§1)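 Twofold agar dilution in Middlebrook 7H11 with 10% OADC; plates held at 37 °C for 3 or 28 days. MIC is the lowest concentration giving complete inhibition of visible mycobacterial growth. Rifampin, streptomycin and BM521 served as references.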

[2] = tested on: Mycobacterium tuberculosis; test: Antimycobacterial activity against Mycobacterium tuberculosis H37Rv ATCC 27294 after 3 to 28 days by twofold dilution method; assay type: functional; summary of the method: as §1
[3] = Protection index, ratio of CC50 for Mycobacterium tuberculosis infected mouse J774A1 cells to MIC for Mycobacterium tuberculosis H37Rv ATCC 27294; assay type: functional, J774.A1
[4] = tested on: Mycobacterium tuberculosis; test: Antimycobacterial activity against Mycobacterium tuberculosis H37Rv ATCC 27294 infected in mouse J774A1 cells assessed as reduction of bacterial growth at 1 ug/ml after 6 days relative to untreated control; assay type: functional, J774.A1; design: scale not given: the % may be the effect or the level left
[5] = tested on: Mycobacterium tuberculosis; test: Antimycobacterial activity against Mycobacterium tuberculosis H37Rv ATCC 27294 infected in mouse J774A1 cells assessed as reduction of bacterial growth at 0.5 ug/ml after 6 days relative to untreated control; assay type: functional, J774.A1; design: scale not given: the % may be the effect or the level left
[6] = tested on: Mycobacterium tuberculosis; test: Antimycobacterial activity against Mycobacterium tuberculosis H37Rv ATCC 27294 infected in mouse J774A1 cells assessed as reduction of bacterial growth at 0.25 ug/ml after 6 days relative to untreated control; assay type: functional, J774.A1; design: scale not given: the % may be the effect or the level left
[7] = tested on: Mycobacterium tuberculosis; test: Antimycobacterial activity against Mycobacterium tuberculosis H37Rv ATCC 27294 infected in mouse J774A1 cells assessed as reduction of bacterial growth at 0.125 ug/ml after 6 days relative to untreated control; assay type: functional, J774.A1; design: scale not given: the % may be the effect or the level left

Row | Structure (SMILES) | MIC [1] | MIC [2] | PI [3] | Activity [4] | Activity [5] | Activity [6] | Activity [7]
1 | COc1ccc(-c2cc(CN3CCSCC3)c(C)n2-c2ccc(C)cc2)cc1 | 0.5 µg/mL (≈ 1.27 µM) | 0.25 µg/mL (≈ 0.637 µM) | 46.2 | – | – | – | –
2 | CSc1ccc(-n2c(-c3ccc(F)cc3)cc(CN3CCSCC3)c2C)cc1 | 1 µg/mL (≈ 2.42 µM) | 1 µg/mL (≈ 2.42 µM) | >128 | – | – | – | –
3 | COc1ccc(-n2c(-c3ccc(C)cc3)cc(CN3CCSCC3)c2C)cc1 | 1 µg/mL (≈ 2.55 µM) | 2 µg/mL (≈ 5.09 µM) | 6.57 | – | – | – | –
4 | CCc1ccc(-c2cc(CN3CCSCC3)c(C)n2-c2ccc(OC)cc2)cc1 | 0.5 µg/mL (≈ 1.23 µM) | 0.5 µg/mL (≈ 1.23 µM) | 36.06 | – | – | – | –
5 | CCc1ccc(-n2c(-c3ccc(OC)cc3)cc(CN3CCSCC3)c2C)cc1 | 0.5 µg/mL (≈ 1.23 µM) | 0.25 µg/mL (≈ 0.615 µM) | 63.04 | – | – | – | –
6 | CCCc1ccc(-c2cc(CN3CCSCC3)c(C)n2-c2ccc(OC)cc2)cc1 | 0.5 µg/mL (≈ 1.19 µM) | 0.25 µg/mL (≈ 0.594 µM) | >512 | – | – | – | –
7 | CCCc1ccc(-n2c(-c3ccc(OC)cc3)cc(CN3CCSCC3)c2C)cc1 | 0.25 µg/mL (≈ 0.594 µM) | 0.25 µg/mL (≈ 0.594 µM) | 49.12 | – | – | – | –
8 | COc1ccc(-n2c(-c3ccc(C(C)C)cc3)cc(CN3CCSCC3)c2C)cc1 | 0.5 µg/mL (≈ 1.19 µM) | 0.5 µg/mL (≈ 1.19 µM) | 9.76 | – | – | – | –
9 | COc1ccc(-c2cc(CN3CCSCC3)c(C)n2-c2ccc(C(C)C)cc2)cc1 | 0.25 µg/mL (≈ 0.594 µM) | 0.25 µg/mL (≈ 0.594 µM) | 40.88 | – | – | – | –
10 | CSc1ccc(-n2c(-c3ccc(C)cc3)cc(CN3CCSCC3)c2C)cc1 | 1 µg/mL (≈ 2.45 µM) | 1 µg/mL (≈ 2.45 µM) | 69.06 | – | – | – | –
11 | CSc1ccc(-c2cc(CN3CCSCC3)c(C)n2-c2ccc(C)cc2)cc1 | 0.25 µg/mL (≈ 0.612 µM) | 0.25 µg/mL (≈ 0.612 µM) | 73.6 | – | – | – | –
12 | CCc1ccc(-c2cc(CN3CCSCC3)c(C)n2-c2ccc(SC)cc2)cc1 | 1 µg/mL (≈ 2.37 µM) | 0.25 µg/mL (≈ 0.591 µM) | 102.96 | – | – | – | –
13 | CCc1ccc(-n2c(-c3ccc(SC)cc3)cc(CN3CCSCC3)c2C)cc1 | 0.25 µg/mL (≈ 0.591 µM) | 0.25 µg/mL (≈ 0.591 µM) | 68.72 | – | – | – | –
14 | CCCc1ccc(-c2cc(CN3CCSCC3)c(C)n2-c2ccc(SC)cc2)cc1 | 0.5 µg/mL (≈ 1.14 µM) | 0.25 µg/mL (≈ 0.572 µM) | 359.68 | – | – | – | –
15 | CCCc1ccc(-n2c(-c3ccc(SC)cc3)cc(CN3CCSCC3)c2C)cc1 | 0.5 µg/mL (≈ 1.14 µM) | 0.125 µg/mL (≈ 0.286 µM) | 202 | – | – | – | –
16 | CSc1ccc(-n2c(-c3ccc(C(C)C)cc3)cc(CN3CCSCC3)c2C)cc1 | 0.5 µg/mL (≈ 1.14 µM) | 0.5 µg/mL (≈ 1.14 µM) | 229.9 | – | – | – | –

Row | Structure (SMILES) | MIC [1] | MIC [2] | PI [3] | Activity [4] | Activity [5] | Activity [6] | Activity [7]
17 | CSc1ccc(-c2cc(CN3CCSCC3)c(C)n2-c2ccc(C(C)C)cc2)cc1 | 0.5 µg/mL (≈ 1.14 µM) | 0.125 µg/mL (≈ 0.286 µM) | 286.24 | – | – | – | –
18 | Cc1c(CN2CCSCC2)cc(-c2ccccc2C(F)(F)F)n1-c1ccc(F)cc1 | – | > 16 µg/mL | – | – | – | – | –
19 | Cc1c(CN2CCSCC2)cc(-c2ccc(F)cc2)n1-c1ccccc1C(F)(F)F | – | 4 µg/mL (≈ 9.21 µM) | 0.65 | – | – | – | –
20 | Cc1c(CN2CCSCC2)cc(-c2ccc(C(F)(F)F)cc2)n1-c1ccc(F)cc1 | – | 1 µg/mL (≈ 2.3 µM) | 8.46 | – | – | – | –
21 | Cc1c(CN2CCSCC2)cc(-c2ccc(F)cc2)n1-c1ccc(C(F)(F)F)cc1 | – | 8 µg/mL (≈ 18.4 µM) | 0.29 | – | – | – | –
22 | COc1ccccc1-c1cc(CN2CCSCC2)c(C)n1-c1ccc(F)cc1 | – | > 16 µg/mL | – | – | – | – | –
23 | COc1ccccc1-n1c(-c2ccc(F)cc2)cc(CN2CCSCC2)c1C | – | > 16 µg/mL | – | – | – | – | –
24 | COc1ccc(-c2cc(CN3CCSCC3)c(C)n2-c2ccc(F)cc2)cc1 | – | 0.25 µg/mL (≈ 0.63 µM) | >480 | – | – | – | –
25 | COc1ccc(-n2c(-c3ccc(F)cc3)cc(CN3CCSCC3)c2C)cc1 | – | 4 µg/mL (≈ 10.1 µM) | 5.32 | – | – | – | –
26 | CSc1ccccc1-c1cc(CN2CCSCC2)c(C)n1-c1ccc(F)cc1 | 16 µg/mL (≈ 38.8 µM) | 16 µg/mL (≈ 38.8 µM) | 1.39 | – | – | – | –
27 | CSc1ccccc1-n1c(-c2ccc(F)cc2)cc(CN2CCSCC2)c1C | 8 µg/mL (≈ 19.4 µM) | 8 µg/mL (≈ 19.4 µM) | 4.2 | – | – | – | –
28 | CSc1ccc(-c2cc(CN3CCSCC3)c(C)n2-c2ccc(F)cc2)cc1 | < 0.125 µg/mL | 0.125 µg/mL (≈ 0.303 µM) | >1000 | 99.81% | 99.72% | 99.02% | 96.12%
29 | Cc1ccc(-c2cc(CN3CCSCC3)c(C)n2-c2ccc(F)cc2)cc1 | 0.125 µg/mL (≈ 0.328 µM) | 0.25 µg/mL (≈ 0.657 µM) | 272.16 | – | – | – | –
30 | CO[C@H]1/C=C/O[C@@]2(C)Oc3c(C)c(O)c4c(O)c(c(/C=N/N5CCN(C)CC5)c(O)c4c3C2=O)NC(=O)/C(C)=C\C=C\[C@H](C)[C@H](O)[C@@H](C)[C@@H](O)[C@@H](C)[C@H](OC(C)=O)[C@@H]1C [RIFAMPIN] | 0.25 µg/mL (≈ 0.304 µM) | 0.25 µg/mL (≈ 0.304 µM) | 828.12 | 99.97% | 99.93% | 99.83% | 96.59%
31 | CN[C@@H]1[C@H](O[C@H]2[C@H](O[C@H]3[C@H](O)[C@@H](O)[C@H](N=C(N)N)[C@@H](O)[C@@H]3N=C(N)N)O[C@@H](C)[C@]2(O)C=O)O[C@@H](CO)[C@H](O)[C@H]1O [STREPTOMYCIN] | 0.5 µg/mL (≈ 0.86 µM) | 0.5 µg/mL (≈ 0.86 µM) | >2000 | – | – | – | –
